The list is not random: actives were taken first. Their share in the collection is about 2%.
MBD2 inh: inhibitors of MBD2 binding to methylated DNA, primary screen, biochemical, TR-FRET, DNA-binding domain, human; Methyl-CpG-binding domain protein 2 (Homo sapiens), Q9UBB5; inhibition, % at 4.4 µM; MBD2 binding to methylated oligonucleotide; actives 0.31% (n = 370,000); in the data active = inhibition above about 13%
LEDGF integ inh: blockers of LEDGF/p75-dependent integrase strand transfer – biochemical, TR-FRET, high throughput, primary screen | AID 743269, 2014 | actives 0.64% (n = 370,000) | TR-FRET IN-LEDGF/p75 DNA integration, Eu/Cy5 | HIV-1 integrase (with human LEDGF/p75) | inhibition, % at 3.7 µM;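 active = inhibition above the screen-wide mean plus 3 SD, cut at about 13% in these data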;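 note: signal is the Cy5 over europium emission ratio at 671 and 618 nm; 0% = plate median of compound wells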
UHRF1 MBD2 ctr: UHRF1 methylated DNA binding inhibitors, primary screen, counter-screen for MBD2 inhibitor project, biochemical, TR-FRET, human UHRF1, single concentration | inhibition, % at 4.4 µM | actives 0.75% (n = 370,000) | UHRF1 binding to methylated oligo | AID 687016, 2013 | E3 ubiquitin-protein ligase UHRF1 (Homo sapiens), Q96T88; in the data active = inhibition above about 21%;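 note: UHRF1 SRA domain binding a hemimethylated CpG hairpin DNA probe; 0% = median of test compound wells and 100% = reference inhibitor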
Target sequence (Q96T88 whole entry, looked up, the tested form may be a part): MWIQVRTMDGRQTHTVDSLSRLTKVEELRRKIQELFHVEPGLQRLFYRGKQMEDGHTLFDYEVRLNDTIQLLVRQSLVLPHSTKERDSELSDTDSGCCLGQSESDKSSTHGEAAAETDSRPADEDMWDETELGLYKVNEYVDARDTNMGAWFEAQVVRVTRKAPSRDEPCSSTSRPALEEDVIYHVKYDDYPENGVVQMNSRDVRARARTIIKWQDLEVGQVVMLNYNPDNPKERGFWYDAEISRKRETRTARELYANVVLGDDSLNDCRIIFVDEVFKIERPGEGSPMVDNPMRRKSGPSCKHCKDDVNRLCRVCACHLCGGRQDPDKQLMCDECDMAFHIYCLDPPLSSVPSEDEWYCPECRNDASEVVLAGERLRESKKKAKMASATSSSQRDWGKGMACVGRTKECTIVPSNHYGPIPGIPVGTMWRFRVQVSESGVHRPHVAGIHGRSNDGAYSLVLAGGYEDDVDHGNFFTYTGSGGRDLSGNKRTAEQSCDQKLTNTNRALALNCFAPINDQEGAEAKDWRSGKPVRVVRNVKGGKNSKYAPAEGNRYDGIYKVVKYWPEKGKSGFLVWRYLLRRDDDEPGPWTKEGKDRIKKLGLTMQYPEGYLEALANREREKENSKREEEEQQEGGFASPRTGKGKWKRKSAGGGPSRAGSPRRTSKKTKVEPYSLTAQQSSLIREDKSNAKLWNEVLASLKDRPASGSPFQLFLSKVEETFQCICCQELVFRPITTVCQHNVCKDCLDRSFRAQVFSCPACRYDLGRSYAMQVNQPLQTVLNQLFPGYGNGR
ASAP1 GAP inh: inhibitors of human ASAP1 ArfGAP activity, primary screen, biochemical, fluorescence polarization | AID 624377, 2012 | Arf-GAP with SH3 domain, ANK repeat and PH domain-containing protein 1 (Homo sapiens), … | ASAP1-stimulated ARF1 GTP hydrolysis, GDP FP detection | inhibition, % at 16.5 µM | actives 0.19% (n = 360,000); in the data active = inhibition above about 25%;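 note: 0% = vehicle with enzyme and substrate and 100% = no enzyme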
TDP2 inh: human TDP2 enzyme inhibitors, primary screen, biochemical, epi absorbance, recombinant enzyme; actives 0.34% (n = 370,000); inhibition, % at 12.8 µM; T5PNP hydrolysis, p-nitrophenol absorbance 415 nm; AID 720702, 2013;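 active = inhibition above the mean of all tested compounds plus 3 SD, set per campaign, cut at about 25% in these data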;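 note: 0% = DMSO with enzyme and 100% = buffer with substrate but no TDP2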
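System: recombinant human TDP2 / Amount: 120 nM TDP2 per well / Also added: 5 mM T5PNP chromogenic substrate / Doses: 12.8 µM single point, 1% DMSO / Incubation: 2 h at 37 °C / Detection: p-Nitrophenol epi absorbance / Evaluation: % inhibition relative to enzyme-containing and enzyme-free wells / Repeats: singlicate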
ARFGAP1 inh: inhibitors of rat ARFGAP1 GAP activity, primary screen, biochemical, fluorescence polarization, GDP tracer; ADP-ribosylation factor GTPase-activating protein 1 (Rattus norvegicus), Q62848; actives 0.26% (n = 360,000); Arfgap1-stimulated ARF1 GTP hydrolysis, GDP FP detection; inhibition, % at 16.5 µM; AID 651572, 2012;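 active = inhibition above a per-plate limit, mean inhibition of low control wells plus 3 SD, cut at about 25% in these data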;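 note: 0% = DMSO wells with enzyme and 100% = wells lacking Arfgap1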
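system = rat Arfgap1 catalytic domain, aa 1-136 | technique = FP, GDP Alexa 633 tracer displaced from anti-GDP antibody, 620/688 nm | compound = one concentration, 16.5 µM, DMSO 1.26% | medium = HEPES-based buffer, pH 7.5 | timing = compound-enzyme preincubation 20 min, reaction 120 min, detection 60 min, 25 °C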
* = called active by the depositor; nt = no result given.

SMILES	MBD2 inh	LEDGF integ inh	UHRF1 MBD2 ctr	ASAP1 GAP inh	TDP2 inh	ARFGAP1 inh
Cc1cc(C)n(-c2ccc(F)cc2)c(=O)c1C(=O)O	11	5	23*	1	-1	0
CC(C)CC(C(=O)Nc1cccc(O)c1)N1C(=O)c2ccccc2C1=O (centres undefined)	-3	0	-2	-4	0	-5
COC(=O)[C@]12C[C@H](CC(=O)N3CCCCC3)C(=O)N(Cc3ccc(Cl)cc3Cl)C1=C[C@H](C(C)(C)C)O[C@@H]2C	2	-2	-2	nt	-8	nt
CC(=O)Nc1ccc(C(=O)CSc2nnnn2C)cc1	-5	-1	-1	7	22	7
CCC[C@H]1[C@@H](NC(=O)C(c2ccccc2)c2ccccc2)CC[C@@]23CCCN2C(=O)CCC[C@@H]13	-1	3	-1	nt	10	nt
CCOc1cc(/C=N/NC(=O)c2cc(C3CC3)[nH]n2)ccc1O	6	0	21*	19	-9	3
COc1ccc(S(=O)(=O)NCc2cccs2)cc1	6	0	48*	15	0	2
Cc1cccc(CNC(=S)OCCN2CCCC23CCC(c2ccccc2)CC3)c1 (centres undefined)	-3	1	-1	nt	-1	nt
CC1(c2nnc(-c3ccccc3)o2)CC(c2cccnc2)=NO1 (centres undefined)	-1	-3	-2	4	2	10
O=C(NCCc1ccc(F)cc1)c1ccc(Sc2ccccc2Cl)c([N+](=O)[O-])c1	-1	-5	5	nt	-9	nt
CN1CCC(N[C@@H](Cc2ccccc2)C(=O)NCC(c2ccccc2)c2ccccc2)(C(=O)NC2CCCCC2)CC1	-5	9	1	nt	-12	nt
O=C(O)C1CC(c2ccc(F)cc2)=NO1 (centres undefined)	5	4	27*	-3	4	-9
CCOC(=O)C1(CC/C(C)=N\NC(N)=O)CC(C)OC1=O (centres undefined)	6	1	21*	0	-16	11
N/C(=N\OC(=O)Cc1cccs1)c1ccccc1	9	-2	21*	-1	7	0
CCOc1ccc(NC(=O)CN(C)C(=O)c2ccccc2Cc2ccccc2)cc1OCC	5	3	21*	-4	1	0
O=C(NCc1cccs1)C1CCN(S(=O)(=O)c2cccc3ccccc23)CC1	1	-3	1	nt	0	nt
O=C(Nc1ccc(N2CCN(C(=O)c3ccco3)CC2)cc1)c1ccc(Br)cc1	-1	0	70*	22	5	9
Cc1ccc(Cc2c(-c3ccco3)nc3c(C)cc(Br)cn23)cc1	1	0	21*	-4	3	-13
c1ccc(Cc2ccc(OCCN3CCOCC3)cc2)cc1	3	-3	2	-10	0	-6
O=C(N/N=C/c1ccoc1)c1cc(O)cc(O)c1	5	8	28*	-18	0	6
Cc1cccc(-n2nc3c(c2NC(=O)c2ccco2)CSC3)c1C	1	29*	6	-3	-4	-19
COC(=O)CC1NCCc2cc(OC)c(OC)cc21 (centres undefined)	0	-1	33*	4	-15	-11
CC(=O)CC[C@@H]1CC[C@]2(CCCN(C(=O)c3ccno3)C2)O1	3	-4	-3	nt	18	nt
OCCNc1nc(Nc2ccc(Br)cc2)nc2ccccc12	4	1	-2	26*	4	2
O=C(N/N=C/c1cn(Cc2cccc(F)c2)c2ccccc12)c1cc(O)cc(O)c1	27*	39*	66*	2	7	-2
SMILES	MBD2 inh	LEDGF integ inh	UHRF1 MBD2 ctr	ASAP1 GAP inh	TDP2 inh	ARFGAP1 inh
COC(=O)c1ccc2nc(C3CCCCC3)c(Cc3cccc(Cl)c3)n2c1	12	-2	23*	1	5	10
O=C(CN1C(=O)S/C(=C\c2ccc(-c3cc(C(=O)O)ccc3Cl)o2)C1=O)Nc1ccc2c(c1)OCO2	6	18*	17	14	-17	-1
O=C1C(=O)N(Cc2ccc(-c3ccccc3)cc2)c2ccc(OC(F)(F)F)cc21	-1	1	-3	nt	1	nt
CCCOc1ccc(-c2nc(CSCC(=O)NC3CC3)c(C)o2)cc1	0	-4	-1	nt	-4	nt
CCCCOc1cccc(C(=O)NCCc2ccccc2-c2ccccc2CCC(=O)NCc2ccccc2)c1	1	-3	0	nt	6	nt
O=C(NCc1ccccc1)c1ccc(CO)cc1	0	-5	2	nt	-4	nt
COc1cc(-c2oc3cc(O)cc(O)c3c(=O)c2O[C@@H]2O[C@H](COC3O[C@@H](C)[C@H](O)[C@@H](O)[C@H]3O)[C@@H](O)[C@H](O)[C@H]2O)ccc1O (some centres undefined)	-4	2	-2	7	2	8
CN(C)CCN1C(=O)CCC2(C)C1=CCC1C2CCC2(C)C1CCC2(C)O (centres undefined)	-2	-1	80*	-15	6	4
Cn1c(SCC(=O)N2CCOCC2)nnc1-c1ccncc1	1	0	-1	0	-5	-8
CC1CN(C2CCN(S(=O)(=O)c3ccc(F)cc3)CC2)CC(C)O1 (centres undefined)	0	-2	21*	-1	-9	11
CCOC(=O)N(C)[C@H]1C[C@H]2c3[nH]c4cccc(-c5cccc(F)c5)c4c3CCN2C(=O)[C@H]1[C@H](C)O	-6	0	1	nt	-2	nt
O=C(N[C@H]1CC[C@H](CCNS(=O)(=O)c2ccc(Cl)cc2)O[C@@H]1CO)c1cccc(F)c1	12	5	23*	9	-13	8
COc1cc(/C=N/NC(=O)c2cc(O)cc(O)c2)ccc1OC(=O)c1ccccc1	10	9	28*	-3	11	14
O=C(Nc1ccccn1)c1ccc2c(=O)n3c(nc2c1)CCCCC3	10	9	21*	5	2	6
N#Cc1c(-c2ccc(Br)cc2)cc(-c2cccnc2)nc1N	7	4	2	8	-1	0
CCCCCCNC(=O)C1CSCCS(=O)(=O)N1Cc1ccccc1 (centres undefined)	1	2	-1	nt	8	nt
O=C(OCC#CCSc1nnc(-c2cccc3ccccc23)o1)c1ccc(OC(F)F)cc1	-3	1	1	nt	-1	nt

From PubChem BioAssay
